Data as given in ChEMBL document CHEMBL4261629 (Bioorg Med Chem, 2018).
Activity calls are given as the source filed them. The rule behind the calls is not given here.

Key:
[1] = biological target: T1, Histone deacetylase 6 (Rattus norvegicus) (UniProt Q99P97); assay: Inhibition of HDAC6 in rat PC12 cells assessed as increase in acetylated alpha-tubulin expression after 24 hrs by Western blot analysis; assay type: cell-based
T1 sequence (whole entry): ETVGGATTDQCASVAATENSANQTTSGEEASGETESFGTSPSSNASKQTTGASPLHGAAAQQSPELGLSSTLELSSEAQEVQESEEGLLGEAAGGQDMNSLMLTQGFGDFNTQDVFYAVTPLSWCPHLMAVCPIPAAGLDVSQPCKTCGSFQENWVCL
In short: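 Cellular HDAC6 inhibition: PC12 cells were incubated with compound at 0.01, 0.1, 1 and 10 μM. Acetylated α-tubulin and total α-tubulin were detected by Western blot, and their ratio was assessed.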

PC-12 [2] = assay: Neuroprotective activity against 6-OHDA-induced toxicity in rat PC12 cells assessed as increase in cell viability at 10 uM pretreated for 24 hrs followed by 6-OHDA challenge and measured after 12 hrs by MTT assay; assay type: functional, cell-based
In short: (§1)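 Medium was replaced with fresh medium containing H2O2 (400 μM) or 6-OHDA (200 μM), and incubation continued 12 h. Viability was read by MTT assay. Mean ± SD, three independent experiments.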

PC-12 [3] = assay: Cytoprotective activity against H2O2-induced damage in rat PC12 cells assessed as decrease in ROS accumulation preincubated for 24 hrs followed by H2O2 challenge measured after 12 hrs by DCFH-DA dye-based inverted fluorescence microscopic analysis; assay type: functional, cell-based
In short: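 PC12 cells were pretreated with compound (5 or 10 µM), then challenged with H2O2 and stained with DCFH-DA to show ROS. Fluorescence images were taken by inverted fluorescence microscopy.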

PC-12 [4] = assay: Antioxidant activity against H2O2-induced oxidative stress in rat PC12 cells assessed as decrease in ROS accumulation preincubated for 24 hrs followed by H2O2 challenge and measured after 12 hrs coincubated with tubastatin A by DCFH-DA dye-based fluorescence analysis; assay type: functional, cell-based
In short: (§2)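 Intracellular ROS was detected by DCFH-DA staining, which esterases deacetylate and ROS oxidise to fluorescent dichlorofluorescein. Fluorescence was quantified on a microplate reader.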

[5] = Antioxidant activity assessed as H2O2 radical scavenging at 10 uM up to 200 mins; assay type: functional
In short: (§3)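 Kinetic peroxide scavenging by GSH at 25 °C in 100 mM phosphate buffer, pH 7.5. Final conditions: EDTA 1 mM, GSH 0.25 mM, NADPH 0.50 mM, glutathione reductase 1.3 unit·mL-1, peroxide 0.20 mM (H2O2, t-BuOOH or Cum-OOH), catalyst 10 μM. Scavenging was followed over time, and maximal scavenging was derived. Mean ± SE, three independent experiments.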

[6] = Antioxidant activity assessed as tert-butyl hydroperoxide radical scavenging at 10 uM up to 200 mins; assay type: functional; in short: as §3
PC-12 [7] = assay: Cytoprotective activity against H2O2-induced damage in rat PC12 cells assessed as decrease in ROS accumulation preincubated for 24 hrs followed by H2O2 challenge measured after 12 hrs by DCFH-DA dye-based fluorescence analysis; assay type: functional, cell-based; in short: as §2
PC-12 [8] = assay: Antioxidant activity against H2O2-induced oxidative stress in rat PC12 cells assessed as decrease in ROS accumulation at 5 uM preincubated for 24 hrs followed by H2O2 challenge and measured after 12 hrs by DCFH-DA dye-based fluorescence analysis; assay type: functional, cell-based; in short: as §2
[9] = biological target: T2, Protein deacetylase HDAC6 (Homo sapiens, UniProt Q9UBN7); assay: Inhibition of recombinant human HDAC6 using fluorogenic HDAC substrate preincubated for 15 mins followed by substrate addition and measured after 30 mins by fluorescence analysis
T2 sequence (Q9UBN7 whole entry): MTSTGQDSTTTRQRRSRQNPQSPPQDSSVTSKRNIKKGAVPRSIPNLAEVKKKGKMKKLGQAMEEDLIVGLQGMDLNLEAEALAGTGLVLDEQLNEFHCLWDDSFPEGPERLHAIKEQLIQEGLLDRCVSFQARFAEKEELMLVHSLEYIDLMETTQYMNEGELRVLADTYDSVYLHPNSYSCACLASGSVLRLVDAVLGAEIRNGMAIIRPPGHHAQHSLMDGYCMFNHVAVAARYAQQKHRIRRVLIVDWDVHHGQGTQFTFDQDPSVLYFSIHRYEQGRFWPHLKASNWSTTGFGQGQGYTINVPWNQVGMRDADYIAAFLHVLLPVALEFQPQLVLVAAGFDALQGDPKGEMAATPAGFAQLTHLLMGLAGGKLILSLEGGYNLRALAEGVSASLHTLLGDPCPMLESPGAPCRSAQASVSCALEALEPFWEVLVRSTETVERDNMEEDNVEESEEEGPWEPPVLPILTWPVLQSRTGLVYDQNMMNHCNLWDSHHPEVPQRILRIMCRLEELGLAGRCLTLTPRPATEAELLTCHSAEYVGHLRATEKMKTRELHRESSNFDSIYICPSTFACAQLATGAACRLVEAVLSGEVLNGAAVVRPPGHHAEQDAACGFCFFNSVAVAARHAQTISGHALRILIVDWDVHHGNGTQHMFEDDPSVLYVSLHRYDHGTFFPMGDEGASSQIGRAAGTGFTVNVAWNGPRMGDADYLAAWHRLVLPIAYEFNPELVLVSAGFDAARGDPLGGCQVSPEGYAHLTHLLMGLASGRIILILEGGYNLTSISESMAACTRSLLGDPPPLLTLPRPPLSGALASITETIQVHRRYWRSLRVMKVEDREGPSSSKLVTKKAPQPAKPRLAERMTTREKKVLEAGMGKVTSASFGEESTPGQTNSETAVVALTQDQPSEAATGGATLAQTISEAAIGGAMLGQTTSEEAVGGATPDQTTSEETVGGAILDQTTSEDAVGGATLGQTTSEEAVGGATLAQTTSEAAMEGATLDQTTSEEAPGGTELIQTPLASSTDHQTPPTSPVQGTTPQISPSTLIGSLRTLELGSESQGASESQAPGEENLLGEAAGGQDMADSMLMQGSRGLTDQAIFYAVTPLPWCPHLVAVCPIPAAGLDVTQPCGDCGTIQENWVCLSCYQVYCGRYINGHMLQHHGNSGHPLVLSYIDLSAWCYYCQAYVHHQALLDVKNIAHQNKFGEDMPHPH

PC-12 [10] = assay: Neuroprotective activity against H2O2-induced toxicity in rat PC12 cells assessed as cell viability at 5 uM pretreated for 24 hrs followed by H2O2 challenge and measured after 12 hrs by MTT assay relative to control; assay type: functional; details: read-out: Activity; in short: as §1
[11] = Antioxidant activity assessed as cumene hydroperoxide radical scavenging at 10 uM up to 200 mins; assay type: functional; in short: as §3
Histone deacetylase 3 = Histone deacetylase 3 (Homo sapiens, UniProt O15379); assay: Inhibition of recombinant human HDAC3 using fluorogenic HDAC substrate after 30 mins by fluorescence analysis
PC-12 [12] = assay: Neuroprotective activity against 6-OHDA-induced toxicity in rat PC12 cells assessed as increase in cell viability at 5 uM pretreated for 24 hrs followed by 6-OHDA challenge and measured after 12 hrs by MTT assay; assay type: functional, cell-based; in short: as §1
PC-12 [13] = assay: Cytotoxicity against rat PC12 cells at 20 uM after 24 hrs by MTT assay; assay type: cell-based; details: pc-12, 24 h
[14] = Antioxidant activity assessed as H2O2 radical scavenging at 10 uM measured within 180 mins; assay type: functional; in short: as §3
[15] = Antioxidant activity assessed as cumene hydroperoxide radical scavenging at 10 uM measured within 180 mins; assay type: functional; in short: as §3
[16] = Antioxidant activity assessed as tert-butyl hydroperoxide radical scavenging at 10 uM measured within 180 mins; assay type: functional; in short: as §3
PC-12 [17] = assay: Neuroprotective activity against H2O2-induced toxicity in rat PC12 cells assessed as cell viability at 10 uM pretreated for 24 hrs followed by H2O2 challenge and measured after 12 hrs by MTT assay relative to control; assay type: functional, cell-based; in short: as §1
PC-12 [18] = assay: Neuroprotective activity against 6-OHDA-induced toxicity in rat PC12 cells assessed as increase in cell viability at 5 to 10 uM pretreated for 24 hrs followed by 6-OHDA challenge and measured after 12 hrs coincubated with ebselen by MTT assay; assay type: functional, cell-based
In short: (§4)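 PC12 cells seeded at 1 × 10⁴ cells/well and grown 1 d, then pretreated 24 h with compound, alone or with ebselen. Medium replaced with fresh medium containing the insult (H2O2 400 µM or 6-OHDA 200 µM), incubated 12 h. Viability by MTT assay, relative to control. Mean ± SD of three independent experiments.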

PC-12 [19] = assay: Cytotoxicity against rat PC12 cells at 20 uM in presence of ebselen after 24 hrs by MTT assay; assay type: cell-based; details: pc-12, 24 h
In short: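 PC12 cells exposed for 24 h to compound at 10 or 20 µM, alone or combined with ebselen. Viability by MTT assay. Mean ± SD of three independent experiments.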

PC-12 [20] = assay: Neuroprotective activity against H2O2-induced toxicity in rat PC12 cells assessed as cell viability at 5 to 10 uM pretreated for 24 hrs followed by H2O2 challenge and measured after 12 hrs coincubated with ebselen by MTT assay relative to control; assay type: functional; in short: as §4
PC-12 [21] = assay: Antioxidant activity against H2O2-induced oxidative stress in rat PC12 cells assessed as decrease in ROS accumulation at 5 uM preincubated for 24 hrs followed by H2O2 challenge and measured after 12 hrs coincubated with ebselen by DCFH-DA dye-based fluorescence analysis; assay type: functional, cell-based
In short: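 PC12 cells pretreated with compound (5 or 10 µM) alone or together with ebselen, then challenged with H2O2. Intracellular ROS detected by DCFH-DA staining, which is deacetylated in cells and oxidised by ROS to fluorescent dichlorofluorescein. Imaged by inverted fluorescence microscopy and quantified on a fluorescence microplate reader.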

Chain of Histone deacetylase 3 (O15379 whole entry): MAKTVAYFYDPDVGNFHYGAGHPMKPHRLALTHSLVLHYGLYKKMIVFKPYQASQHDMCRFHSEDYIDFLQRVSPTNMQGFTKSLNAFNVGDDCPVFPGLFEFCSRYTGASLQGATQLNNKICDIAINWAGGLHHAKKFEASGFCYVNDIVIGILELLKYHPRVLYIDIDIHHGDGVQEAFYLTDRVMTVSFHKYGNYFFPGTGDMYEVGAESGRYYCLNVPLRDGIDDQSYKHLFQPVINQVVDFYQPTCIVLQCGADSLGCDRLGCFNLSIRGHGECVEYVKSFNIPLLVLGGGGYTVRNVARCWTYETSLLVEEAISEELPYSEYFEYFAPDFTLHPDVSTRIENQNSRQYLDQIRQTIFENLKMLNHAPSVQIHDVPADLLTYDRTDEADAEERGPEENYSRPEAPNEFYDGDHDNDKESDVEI

SMILES: O=C(NO)c1ccc(Cn2[se]c3ccccc3c2=O)cc1
- inhibition [1]: Dose-dependent effect
- Activity (PC-12 [2]): Active
- Activity (PC-12 [3]): Active
- Activity (PC-12 [4]): Dose-dependent effect
- Activity [5]: 62%
- Activity [6]: 78%
- Activity (PC-12 [7]): Active
- Activity (PC-12 [8]): Active
- IC50 [9]: 37 nM
- viability at 5 µM (PC-12 [10]): 90%
- Activity [11]: 37%
- IC50 (Histone deacetylase 3): 1300 nM
- Activity (PC-12 [12]): Active
- Activity (PC-12 [13]): Non-Toxic

SMILES: O=C(NO)c1ccc(Cn2[se]c3ccc(O)cc3c2=O)cc1
- Activity (PC-12 [2]): Active
- Activity [14]: Active
- Activity [15]: Active
- IC50 [9]: 188 nM
- Activity [16]: Active
- Activity (PC-12 [12]): Active
- Activity (PC-12 [17]): Active
- Activity (PC-12 [13]): Non-Toxic

SMILES: O=C(CCCOc1ccc(-n2[se]c3ccccc3c2=O)cc1)NO
- IC50 [9]: 903 nM

SMILES: O=C(CCCCn1[se]c2ccccc2c1=O)NO
- IC50 [9]: 356 nM

SMILES: O=C(NO)c1ccc(Cn2[se]c3ccc(C(F)(F)F)cc3c2=O)cc1
- IC50 [9]: 584 nM

SMILES: O=C(NO)c1cnc(N2CCC(Cn3[se]c4ccccc4c3=O)CC2)nc1
- IC50 [9]: 444 nM

SMILES: CC(c1ccc(C(=O)NO)cc1)n1[se]c2ccccc2c1=O (racemic)
- IC50 [9]: 863 nM

SMILES: O=C(CCCCCCOc1ccc(-n2[se]c3ccccc3c2=O)cc1)NO
- IC50 [9]: 181 nM

SMILES: O=C(CCCCCCn1[se]c2ccccc2c1=O)NO
- Activity [5]: 41%
- Activity [6]: 41%
- IC50 [9]: 19 nM
- Activity [11]: 25%
- IC50 (Histone deacetylase 3): 164 nM

SMILES: O=C(CCc1ccc(-n2[se]c3ccccc3c2=O)cc1)NO
- IC50 [9]: 1140 nM

SMILES: O=C(NO)c1ccc(Cn2[se]c3ccc(F)cc3c2=O)cc1
- IC50 [9]: 178 nM

SMILES: O=C(CCCCCOc1ccc(-n2[se]c3ccccc3c2=O)cc1)NO
- IC50 [9]: 508 nM

SMILES: CN1CCc2c(c3ccccc3n2Cc2ccc(C(=O)NO)cc2)C1 [TUBASTATIN A]
- Activity (PC-12 [2]): Active
- Activity (PC-12 [3]): Active
- Activity (PC-12 [4]): Dose-dependent effect
- Activity (PC-12 [18]): Active
- Activity (PC-12 [19]): Non-Toxic
- Activity (PC-12 [7]): Active
- Activity (PC-12 [8]): Active
- Activity (PC-12 [20]): 90%
- Activity (PC-12 [12]): Active
- Activity (PC-12 [17]): Active
- Activity (PC-12 [13]): Non-Toxic
- Activity (PC-12 [21]): Active

SMILES: O=C(CCCCCn1[se]c2ccccc2c1=O)NO
- IC50 [9]: 181 nM

SMILES: O=C(/C=C/c1ccc(-n2[se]c3ccccc3c2=O)cc1)NO
- IC50 [9]: 679 nM

SMILES: O=C(NO)c1cnc(N2CCC(n3[se]c4ccccc4c3=O)CC2)nc1
- IC50 [9]: 968 nM

SMILES: O=C(NO)c1ccc(-n2[se]c3ccccc3c2=O)cc1
- IC50 [9]: 1970 nM
